How the values were obtained:
[1] = molecular target: Alpha-galactosidase (Coffea arabica) (UniProt Q42656); conditions: 1000 uM
Bos taurus = species: Bos taurus; conditions: 1000 uM
[2] = molecular target: T1, Tissue alpha-L-fucosidase (Rattus norvegicus) (UniProt P17164); conditions: 1000 uM
T1 sequence (whole entry): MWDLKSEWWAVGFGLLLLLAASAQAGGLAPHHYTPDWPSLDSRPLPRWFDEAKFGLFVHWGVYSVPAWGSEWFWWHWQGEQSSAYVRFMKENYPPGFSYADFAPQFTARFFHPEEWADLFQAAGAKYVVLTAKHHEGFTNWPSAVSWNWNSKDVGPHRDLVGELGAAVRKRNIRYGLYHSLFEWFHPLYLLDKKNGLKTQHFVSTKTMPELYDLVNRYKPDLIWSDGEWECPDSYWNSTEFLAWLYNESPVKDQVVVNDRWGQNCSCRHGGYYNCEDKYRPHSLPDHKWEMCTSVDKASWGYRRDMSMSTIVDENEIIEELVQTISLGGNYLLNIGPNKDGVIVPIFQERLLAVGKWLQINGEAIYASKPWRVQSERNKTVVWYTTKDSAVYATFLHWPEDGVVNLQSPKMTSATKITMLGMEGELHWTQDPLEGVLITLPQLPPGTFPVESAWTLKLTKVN

Rattus norvegicus = species: Rattus norvegicus; conditions: 1000 uM
[3] = Inhibitory activity measured against beta-galactosidase of bovine liver by colorimetric assay using the D-glucose oxidase-peroxidase method; design: species or system Bos taurus; conditions: in the assay text read “p-nitrophenyl glycoside method” for “D-glucose oxidase-peroxidase method”
Procedure, shortened: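 Activity was measured with the appropriate p-nitrophenyl glycoside as substrate at each enzyme's optimum pH. The reaction was stopped with 400 mM Na2CO3, and released p-nitrophenol was read spectrophotometrically at 400 nm.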

[4] = Inhibitory activity measured against beta-galactosidase of rat intestinal lactase by colorimetric assay using the D-glucose oxidase-peroxidase method
Procedure, shortened: (§1)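 Enzyme source was brush border membranes from the intestine of male Wistar rats. Each activity was run with the appropriate disaccharide as substrate at that enzyme's optimum pH. Released D-glucose was quantified colorimetrically by the glucose oxidase–peroxidase method.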

[5] = Inhibitory activity measured against beta-galactosidase of rat intestinal lactase by colorimetric assay using the D-glucose oxidase-peroxidase method.
Procedure, shortened: as §1

Chain of Alpha-galactosidase (Coffea arabica) (Q42656 whole entry, looked up): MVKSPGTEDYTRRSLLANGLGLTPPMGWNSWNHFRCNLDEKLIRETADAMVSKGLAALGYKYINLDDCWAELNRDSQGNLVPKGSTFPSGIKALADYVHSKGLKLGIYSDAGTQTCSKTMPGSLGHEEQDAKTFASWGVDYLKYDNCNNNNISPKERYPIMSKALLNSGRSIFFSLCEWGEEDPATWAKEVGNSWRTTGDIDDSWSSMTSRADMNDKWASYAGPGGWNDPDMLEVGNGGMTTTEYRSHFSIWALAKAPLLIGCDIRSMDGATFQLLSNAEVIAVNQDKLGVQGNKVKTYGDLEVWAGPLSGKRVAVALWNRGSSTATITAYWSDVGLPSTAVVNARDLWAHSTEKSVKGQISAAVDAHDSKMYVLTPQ

SMILES	inhibition [1]	inhibition (Bos taurus)	inhibition [2]	inhibition (Rattus norvegicus)	IC50 [3]	IC50 [4]	IC50 [5]
OC[C@H]1N[C@H](CO)[C@@H](O)[C@H](O)[C@H]1O	< 50%	< 50%	< 50%	< 50%			
OCC1NC(CO)[C@@H](O)C(O)C1O (stereo partly drawn)					86 µM	130 µM	
OC[C@H]1N[C@H](CO)[C@H](O)C(O)[C@H]1O (stereo partly drawn)			< 50%				290 µM
OC[C@H]1N[C@H](CO)[C@@H](O)C(O)[C@@H]1O (stereo partly drawn)	< 50%	< 50%		< 50%			

Second part, the compound after the results:

inhibition [1]	inhibition (Bos taurus)	inhibition [2]	inhibition (Rattus norvegicus)	IC50 [3]	IC50 [4]	IC50 [5]	SMILES
< 50%	< 50%		< 50%				OC[C@@H]1N[C@H](CO)[C@@H](O)[C@H](O)[C@@H]1O
< 50%	< 50%	< 50%	< 50%				OC[C@@H]1N[C@H](CO)[C@@H](O)[C@H](O)[C@H]1O

Source: ChEMBL document CHEMBL1131015, “Homonojirimycin isomers and N-alkylated homonojirimycins: structural and conformational basis of inhibition of glycosidases” (J Med Chem, 1998)
